Measurements reported in ChEMBL document CHEMBL1138692 (Bioorg Med Chem Lett, 2004).

Tests used:
MT4 [1] = experiment: Antiviral activity against wild-type HIV virus (HXB2) was determined in MT-4 cell line; type: functional, cell-based; conditions: Homo sapiens
How it was run: (§1)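 Antiviral IC50 measured in MT4 cells infected with the named HIV strain: wild-type HXB2, or the multi-PI-resistant EP13 or D545701.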

MT4 [2] = experiment: Antiviral activity against PI resistant virus EP13 was determined in MT-4 cell line; type: functional, cell-based; conditions: Homo sapiens; how it was run: as §1
[3] = target: Human immunodeficiency virus type 1 protease (Human immunodeficiency virus 1, UniProt Q72874); experiment: Inhibition of HIV-1 Protease activity
MT4 [4] = experiment: Antiviral activity against PI resistant virus D545701 was determined in MT-4 cell line; type: functional, cell-based; conditions: Homo sapiens; how it was run: as §1
MT4 [5] = experiment: Antiviral activity against PI resistant virus EP13 in MT-4 cell line; type: functional, cell-based; conditions: Homo sapiens; how it was run: as §1
MT4 [6] = experiment: Antiviral activity against wild-type HIV virus (HXB2) in MT-4 cell line; type: functional, cell-based; conditions: Homo sapiens; how it was run: as §1
MT4 [7] = experiment: Antiviral activity against PI resistant virus D545701 in MT-4 cell line; type: functional, cell-based; conditions: Homo sapiens; how it was run: as §1
[8] = Oral bioavailability in rat; type: ADME, organism-based; conditions: in vivo
[9] = Half life period in rat; type: ADME, organism-based; conditions: in vivo

Compound | IC50 (MT4 [1]) | IC50 (MT4 [2]) | Ki [3] | IC50 (MT4 [4]) | IC50 (MT4 [5]) | IC50 (MT4 [6]) | IC50 (MT4 [7]) | bioavailability [8] | half-life [9]
COC(=O)NCCC(C)(C)CN(C[C@@H](O)[C@H](Cc1ccccc1)NC(=O)O[C@H]1CO[C@H]2OCC[C@H]21)S(=O)(=O)c1ccc2c(c1)OCO2 | 1.4 nM | 22 nM | 0.00016 nM | 40 nM |  |  |  |  | 
CC(=O)NCCCC(C)(C)CN(C[C@@H](O)[C@H](Cc1ccccc1)NC(=O)O[C@H]1CO[C@H]2OCC[C@H]21)S(=O)(=O)c1ccc2c(c1)OCO2 | 23 nM | 30 nM |  | 120 nM |  |  |  |  | 
CNC(=O)NCCCC(C)(C)CN(C[C@@H](O)[C@H](Cc1ccccc1)NC(=O)O[C@H]1CO[C@H]2OCC[C@H]21)S(=O)(=O)c1ccc2c(c1)OCO2 | 38 nM | 110 nM |  | 200 nM |  |  |  |  | 
CC(C)(CCCN)CN(C[C@@H](O)[C@H](Cc1ccccc1)NC(=O)O[C@H]1CO[C@H]2OCC[C@H]21)S(=O)(=O)c1ccc2c(c1)OCO2 |  |  |  |  | 540 nM | 370 nM | 730 nM |  | 
COC(=O)NCCCCCC(C)(C)CN(C[C@@H](O)[C@H](Cc1ccccc1)NC(=O)O[C@H]1CO[C@H]2OCC[C@H]21)S(=O)(=O)c1ccc2c(c1)OCO2 | 5.5 nM | 46 nM | 0.00012 nM | 65 nM |  |  |  |  | 
COC(=O)NCCCC(C)(C)CN(C[C@@H](O)[C@H](Cc1ccccc1)NC(=O)O[C@H]1CO[C@H]2OCC[C@H]21)S(=O)(=O)c1ccc(N)cc1 |  |  | 0.00026 nM |  | 46 nM | 31 nM | 95 nM |  | 
COC(=O)NCCCCC(C)(C)CN(C[C@@H](O)[C@H](Cc1ccccc1)NC(=O)O[C@H]1CO[C@H]2OCC[C@H]21)S(=O)(=O)c1ccc2c(c1)OCO2 | 1.6 nM | 15 nM |  | 9.2 nM |  |  |  | 20% | 1.3 h
CC(C)(CCCNS(C)(=O)=O)CN(C[C@@H](O)[C@H](Cc1ccccc1)NC(=O)O[C@H]1CO[C@H]2OCC[C@H]21)S(=O)(=O)c1ccc2c(c1)OCO2 | 33 nM | 47 nM |  | 150 nM |  |  |  |  | 
CC(C)(C)NC(=O)[C@@H]1CN(Cc2cccnc2)CCN1C[C@@H](O)C[C@@H](Cc1ccccc1)C(=O)N[C@H]1c2ccccc2C[C@H]1O | 50 nM | 330 nM |  | 440 nM |  |  |  |  | 
COC(=O)NCCCC(C)(C)CN(C[C@@H](O)[C@H](Cc1ccccc1)NC(=O)O[C@H]1CO[C@H]2OCC[C@H]21)S(=O)(=O)c1ccc2c(c1)OCO2 | 4.7 nM | 38 nM | 0.00052 nM | 66 nM |  |  |  |  | 
CC(C)CN(C[C@@H](O)[C@H](Cc1ccccc1)NC(=O)O[C@H]1CCOC1)S(=O)(=O)c1ccc(N)cc1 | 130 nM | 440 nM | 0.057 nM | > 1000 nM |  |  |  |  | 
Cc1c(O)cccc1C(=O)N[C@@H](CSc1ccccc1)[C@H](O)CN1C[C@H]2CCCC[C@H]2C[C@H]1C(=O)NC(C)(C)C | 320 nM | 450 nM |  | > 1000 nM |  |  |  |  | 
COC(=O)NCCCC(C)(C)CN(C[C@@H](O)[C@H](Cc1ccccc1)NC(=O)O[C@H]1CO[C@H]2OCC[C@H]21)S(=O)(=O)c1cccc(N)c1 | 18 nM | 36 nM | 0.00021 nM | 100 nM |  |  |  |  | 
